# Results reported in ChEMBL document CHEMBL5236545, “Discovery of Potent and Brain-Penetrant Tau Tubulin Kinase 1 (TTBK1) Inhibitors that Lower Tau Phosphorylation In Vivo” (J Med Chem, 2021).
# Columns and labels:
# [1] = Intrinsic clearance in rat liver microsomes at 1 uM incubated upto 40 mins; type: ADME, Microsome; conditions: read-out: CLH
# [2] = Intrinsic clearance in human liver microsomes at 1 uM incubated upto 40 mins; type: ADME, Microsome; conditions: read-out: CLH
# [3] = Stability of the compound at pH 7.4 by UHPLC-MS/MS analysis; type: physicochemical; conditions: buffer
# [4] = Dissociation constant, pKa of compound; type: physicochemical
# [5] = Solubility of compound; type: physicochemical
# [6] = Volume of distribution at steady state in rat at 1 mg/kg,iv administered for 4 hrs; type: ADME, organism-based; conditions: in vivo, read-out: Vdss
# [7] = Unbound brain-to-plasma concentration ratio in rat at 1 mg/kg,iv administered for 4 hrs; type: ADME, organism-based; conditions: brain and plasma (unbound), read-out: K(p,uu,brain)
# [8] = Clearance in rat at 1 mg/kg,iv administered for 4 hrs; type: ADME, organism-based; conditions: in vivo
# [9] = Half life in rat at 1 mg/kg,iv administered for 4 hrs; type: ADME, organism-based; conditions: in vivo
# [10] = Drug concentration in rat brain at 80 mg/kg,ip administered for 24 hr by LC-MS/MS analysis; type: ADME, organism-based; conditions: in vivo
# Procedure, shortened: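 Post-natal day 10 rats given 80 mg/kg I.P.; groups sacrificed 0.5−24 h after dosing. Cortical samples from each hemisphere taken for brain drug concentration and tau phosphorylation.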
# [11] = Clearance in mouse at 1 mg/kg,iv administered for 4 hrs; type: ADME, organism-based; conditions: in vivo
# [12] = Half life in mouse at 1 mg/kg,iv administered for 4 hrs; type: ADME, organism-based; conditions: in vivo
# [13] = Volume of distribution at steady state in mouse at 1 mg/kg,iv administered for 4 hrs; type: ADME, organism-based; conditions: in vivo, read-out: Vdss
SMILES,CLint scaled at 1 µM [1],CLint scaled at 1 µM [2],Stability [3],further results
CC(C)(O)C#Cc1cc2c(cn1)c(C1CC1)cn2-c1ccnc(N)n1,374 mL/min/kg,10 mL/min/kg,,
CN1CCC[C@@H](c2cn(-c3ccnc(N)n3)c3cc(C#CC(C)(C)O)ncc23)C1,< 11 mL/min/kg,< 5 mL/min/kg,99.3%,
CC(C)(O)C#Cc1cc2c(cn1)CCN2c1ccnc(N)n1,24 mL/min/kg,< 5 mL/min/kg,82.7%,pKa [4]: 7.4
CC[C@](C)(O)C#Cc1cc2c(cn1)cnn2-c1ccnc(N)n1,36 mL/min/kg,< 5 mL/min/kg,99.9%,solubility [5]: 46 µg/mL; Vd [6]: 2.48 L/kg; Kp uu at 4 h [7]: 0.08; clearance [8]: 17 mL/min/kg; half-life [9]: 4.3 h
CC(C)(O)C#Cc1cc2c(ccn2-c2ccnc(N)n2)cc1F,69 mL/min/kg,21 mL/min/kg,100%,
CC(C)(O)C#Cc1cc2c(cn1)cnn2-c1ccnc(N)n1,27 mL/min/kg,< 5 mL/min/kg,,pKa [4]: 4.9
CC(C)(O)C#Cc1cc2c(cn1)c(C1CCOCC1)cn2-c1ccnc(N)n1,38 mL/min/kg,6 mL/min/kg,,
CC[C@](C)(O)C#Cc1cc2c(ccn2-c2cc(OC)nc(N)n2)cn1,219 mL/min/kg,16 mL/min/kg,,solubility [5]: 45 µg/mL; Drug uptake [10]: Not Active; Vd [6]: 4.87 L/kg; clearance [11]: 67 mL/min/kg; half-life [12]: 6 min; Kp uu at 4 h [7]: 0.32; clearance [8]: 62 mL/min/kg; Vd [13]: 0.474 L/kg; half-life [9]: 3.6 h
COc1cc2ccn(-c3ccnc(N)n3)c2cc1C#CC(C)(C)O,56 mL/min/kg,31 mL/min/kg,,
CC(C)(O)C#Cc1cc2c(ccn2-c2ccnc(N)n2)cn1,42 mL/min/kg,19 mL/min/kg,,pKa [4]: 5.7
CC[C@](C)(O)C#Cc1cc2c(ccn2-c2ccnc(N)n2)cn1,155 mL/min/kg,11 mL/min/kg,99.7%,solubility [5]: 44 µg/mL; Vd [6]: 2.17 L/kg; Kp uu at 4 h [7]: 0.1; clearance [8]: 64 mL/min/kg; half-life [9]: 3.6 h
COc1nc(C#CC(C)(C)O)cc2c1ccn2-c1ccnc(N)n1,62 mL/min/kg,10 mL/min/kg,,
Cn1nc(-c2ccnc(N)n2)c2cc(C#CC(C)(C)O)ccc21,,,100%,
CC(C)(O)C#Cc1cc2c(ccn2-c2ccnc(N)n2)c(N2CCOCC2)n1,42 mL/min/kg,< 5 mL/min/kg,,
